Data: PubChem BioAssay
The source made the active and inactive calls.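 The calls were made as follows, unless noted: active = viability at or below 30% in both replicate assays; inconclusive = viability at or below 30% in just one of the two assays; inactive = the rest.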

Assays:
[1] = Her2 expression decrease, cell viability multiplex – SKBR3 breast tumor cells, AlphaScreen, ATP viability, primary screen (AID 461;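 active = Her2 level under about 52% in both replicate screens, with viability over 70% of control, limit read from the data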;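 as to Her2 level: lower value means less Her2 protein in the cells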;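 as to viability: percent of carrier control wells set as 100% viability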); details: SKBR3 Her2 protein level, 18-24 h, measured here: SKBR3 viability, ATP luminescence, at 10 µM
[2] = molecular target: Receptor tyrosine-protein kinase erbB-2 (Homo sapiens) (UniProt P04626); assay: as above; details: 18-24 h, at 10 µM, stronger effect = lower value
[3] = reduced viability of SK-BR-3 breast cancer cells – cell-based, 24 h, human, pilot screen (AID 572;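 active = viability at or below 10% of carrier control in both of two separate runs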;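 also: compound exposure lasted between 18 and 24 h rather than exactly 24 h; 100% = carrier-treated control wells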); details: SK-BR-3 viability, CellTiter-Glo luminescence, at 10 µM, stronger effect = lower value
[4] = HUVEC growth inhibition – cell-based, human, primary screen (AID 575); details: HUVEC proliferation, CellTiter-Glo luminescence, 72 h; at 10 µM; stronger effect = lower value;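 also: 100% = median of untreated cell wells with 0.1% DMSO on each plate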
Procedure, shortened: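 Test system: primary human umbilical vein endothelial cells; medium: endothelial basal medium with 2% FBS plus growth supplements; dosing: 10 µM compound only; times: 72 h treatment at 37 °C; signal: CTG luminescence; read-out: % viability relative to median vehicle-well signal on each plate; control set: vehicle and MePR control wells; plate: 384-well, collagen-coated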

[5] = H69AR cell proliferation blockers – human, duplicate replicates, primary screen (AID 580;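 active = viability at or under a set limit in both replicates, limit being median viability minus 3 SD, cut at about 48% in these data, passing the limit was not always enough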;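 also: 100% = mean luminescence of untreated wells and 0% = no signal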); details: H69AR lung tumor cells viability, ATP luminescence, 72 h; at 10 µM; stronger effect = lower value
[6] = MRP1 drug-resistance reversers in H69AR cells – cell-based, doxorubicin co-treatment, pilot screen (AID 601;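 active = viability loss from added drug above about 55%, and viability with drug at most 40%, in both replicates, limit read from the data, passing the limit was not always enough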); details: CellTiter-Glo, 72 h, at 10 µM; for differential viability (reversal): stronger effect = higher value
[7] = yeast transport mutant growth inhibition pilot in 384-well plates, post-Golgi transport modulator project (AID 636; in the data active = inhibition above about 31%); details: absorbance 615 nm, about 18 h, stronger effect = higher value
[8] = growth suppression of yeast trafficking mutant, preliminary HTS, modulators of trafficking downstream of Golgi apparatus project, 1536-format plate, OD 615 nm (AID 637; in the data active = inhibition above about 30%); details: yeast transport mutant growth, absorbance 615 nm, 18 h; stronger effect = higher value
[9] = H69AR cells + 2 uM doxorubicin, measured here: viability with 2 uM doxorubicin, stronger effect = lower value
[10] = H69AR cells, compound alone cytotoxicity

Chain of Receptor tyrosine-protein kinase erbB-2 (Homo sapiens) (P04626 whole entry, looked up): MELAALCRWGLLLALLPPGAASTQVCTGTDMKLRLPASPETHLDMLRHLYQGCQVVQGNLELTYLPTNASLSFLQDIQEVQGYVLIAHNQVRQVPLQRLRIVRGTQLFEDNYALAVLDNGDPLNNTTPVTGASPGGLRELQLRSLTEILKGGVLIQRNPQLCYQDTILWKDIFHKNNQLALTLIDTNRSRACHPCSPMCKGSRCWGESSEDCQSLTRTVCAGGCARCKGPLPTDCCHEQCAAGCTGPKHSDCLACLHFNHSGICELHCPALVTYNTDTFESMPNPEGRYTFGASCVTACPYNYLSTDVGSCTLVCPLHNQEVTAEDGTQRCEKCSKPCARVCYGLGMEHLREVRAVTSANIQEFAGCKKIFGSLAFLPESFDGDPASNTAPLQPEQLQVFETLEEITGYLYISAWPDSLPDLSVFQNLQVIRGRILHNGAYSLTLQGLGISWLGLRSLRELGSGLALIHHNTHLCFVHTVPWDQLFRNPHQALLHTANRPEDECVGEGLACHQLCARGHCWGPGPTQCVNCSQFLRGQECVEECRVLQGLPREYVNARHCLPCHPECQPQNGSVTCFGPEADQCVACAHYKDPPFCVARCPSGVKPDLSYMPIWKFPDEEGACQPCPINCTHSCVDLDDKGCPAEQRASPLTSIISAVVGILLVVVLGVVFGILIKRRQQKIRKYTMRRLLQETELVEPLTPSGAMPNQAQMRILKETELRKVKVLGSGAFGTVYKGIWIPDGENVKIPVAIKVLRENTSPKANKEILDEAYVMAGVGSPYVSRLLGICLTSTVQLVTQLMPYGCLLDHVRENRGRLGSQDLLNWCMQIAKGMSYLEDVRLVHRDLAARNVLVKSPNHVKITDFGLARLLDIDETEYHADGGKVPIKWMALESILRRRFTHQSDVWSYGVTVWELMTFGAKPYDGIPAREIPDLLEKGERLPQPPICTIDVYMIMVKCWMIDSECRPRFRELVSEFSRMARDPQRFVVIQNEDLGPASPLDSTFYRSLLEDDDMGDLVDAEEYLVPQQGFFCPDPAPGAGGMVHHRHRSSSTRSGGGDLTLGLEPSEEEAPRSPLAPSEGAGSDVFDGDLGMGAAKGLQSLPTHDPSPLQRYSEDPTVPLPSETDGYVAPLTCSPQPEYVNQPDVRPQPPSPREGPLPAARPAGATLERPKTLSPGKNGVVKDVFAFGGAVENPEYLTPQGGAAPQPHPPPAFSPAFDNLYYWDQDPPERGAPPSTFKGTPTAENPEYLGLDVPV

SMILES | viability [1] [%] | Her2 level [2] | viability [3] | viability [4] | viability [5] | differential viability (reversal) ([6]; H69AR cells + 2 uM doxorubicin) | viability [6, 9] [%] | viability [6, 10] [%] | inhibition [7] | inhibition [8]
O=C(COC(=O)c1ccc(Br)o1)Nc1ccc(S(=O)(=O)N2CCCC2)cc1 | 80 | 74.5% (inactive) | 80% (inactive) | 102% (inactive) | 95.6% (inactive) | 13.3% (inactive) | 82.3 | 95.6 | -6.35% (inactive) | -1% (inactive)
CC(=O)c1cccc(-n2nnnc2SCC(=O)N2CCCC2)c1 | 93.5 | 88% (inactive) | 93.5% (inactive) | 83.1% (inactive) | 87.9% (inactive) | -2.82% (inactive) | 90.7 | 87.9 | -3.55% (inactive) | -7.5% (inactive)
CCCCCC1CC(CC(=O)O)C(=O)O1 (stereo not given) | 100 | 96% (inactive) | 100% (inactive) | 82.5% (inactive) | 104% (inactive) | 7.44% (inactive) | 96.2 | 104 | -4.87% (inactive) | 7.67% (inactive)
COC(=O)c1ccc(N2C(=O)CC(N3CCN(C(=O)c4ccco4)CC3)C2=O)cc1 (stereo not given) | 86 | 89.5% (inactive) | 86% (inactive) | 85.9% (inactive) | 89.5% (inactive) | -4.23% (inactive) | 93.7 | 89.5 | -3.73% (inactive) | -2.95% (inactive)
CN(C)S(=O)(=O)c1ccc(/C(O)=C2/C(=O)C(=O)N(CCN3CCCCC3)C2c2cccnc2)cc1 (stereo not given) | 87 | 166% (inactive) | 87% (inactive) | 92.1% (inactive) | 87.3% (inactive) | -3.39% (inactive) | 90.7 | 87.3 | 6.54% (inactive) | 11.3% (inactive)
CCN(C(=O)c1cn(C)c(=O)c2cc(OC)c(OC)cc12)c1ccccc1C | 108 | 75% (inactive) | 108% (inactive) | 106% (inactive) | 98.2% (inactive) | 7.24% (inactive) | 91 | 98.2 | -0.54% (inactive) | -1.43% (inactive)
Nc1nnnn1/N=C/c1ccccn1 | 69 | 108% (inactive) | 69% (inactive) | 114% (inactive) | 97.2% (inactive) | 11% (inactive) | 86.2 | 97.2 | -4.73% (inactive) | 24% (inactive)
Cc1ccccc1-c1nc(CN2CCC(C(=O)NCCCN3CCCC3)CC2)c(C)o1 | 81.5 | 91.5% (inactive) | 81.5% (inactive) | 63% (inactive) | 98.2% (inactive) | 8.91% (inactive) | 89.3 | 98.2 | 1.32% (inactive) | 0.55% (inactive)
COc1cc(OC)cc(C(=O)N2CCN(C(=O)c3ccc(OC)c(OC)c3)CC2)c1 | 100 | 104% (inactive) | 100% (inactive) | 86.1% (inactive) | 92.4% (inactive) | -11.1% (inactive) | 103 | 92.4 | -1.84% (inactive) | -6.45% (inactive)
CC(=O)N(C(C)=O)c1c(C#N)c(C)n(-c2ccccc2)c1C(=O)c1ccccc1 | 86.5 | 88% (inactive) | 86.5% (inactive) | 78.4% (inactive) | 77.9% (inactive) | -9.1% (inactive) | 87 | 77.9 | -2.53% (inactive) | -2.58% (inactive)
Cc1cc(C)n2cc(CSc3nnnn3-c3ccc(Cl)cc3)nc2n1 | 89.5 | 89% (inactive) | 89.5% (inactive) | 94.1% (inactive) | 97.6% (inactive) | 7.13% (inactive) | 90.5 | 97.6 | -1.73% (inactive) | 0.65% (inactive)
CCOCCCNC(=O)C1CCC(=O)N1CCc1ccccc1 (stereo not given) | 100 | 95.5% (inactive) | 100% (inactive) | 84.7% (inactive) | 98.3% (inactive) | -12.8% (inactive) | 111 | 98.3 | -3.42% (inactive) | -5.32% (inactive)
CCOC(=O)N1CCN(C(=O)C2CC(=O)N(Cc3ccc(OC)cc3)C2)CC1 (stereo not given) | 96.5 | 91% (inactive) | 96.5% (inactive) | 112% (inactive) | 93.3% (inactive) | -3.47% (inactive) | 96.8 | 93.3 | -4.34% (inactive) | -1.45% (inactive)
CC1CCCCC1NC(=O)CN1CCN(Cc2ccccc2Cl)C1=O (stereo not given) | 102 | 97% (inactive) | 102% (inactive) | 90.9% (inactive) | 80.4% (inactive) | 11.9% (inactive) | 68.5 | 80.4 | -4.68% (inactive) | -7.67% (inactive)
COc1ccc(OC)c(Nc2cc(-c3ccccc3)nc(N)n2)c1 | 72 | 69% (inactive) | 72% (inactive) | 34.2% (inactive) | 30.7% (active) | -36.4% (inactive) | 67.1 | 30.7 | -5.92% (inactive) | -5.09% (inactive)
